Experimental findings from ChEMBL document CHEMBL1135505, “Synthesis and pharmacology of benzoxazines as highly selective antagonists at M(4) muscarinic receptors” (J Med Chem, 2002) are described below.

A value given as a limit tells only on which side of the number the result lay.

Type in all cases: cell-based
For assay [1], the target named is T1, Muscarinic acetylcholine receptor M2 (Homo sapiens, UniProt P08172).
T1 sequence (P08172 whole entry): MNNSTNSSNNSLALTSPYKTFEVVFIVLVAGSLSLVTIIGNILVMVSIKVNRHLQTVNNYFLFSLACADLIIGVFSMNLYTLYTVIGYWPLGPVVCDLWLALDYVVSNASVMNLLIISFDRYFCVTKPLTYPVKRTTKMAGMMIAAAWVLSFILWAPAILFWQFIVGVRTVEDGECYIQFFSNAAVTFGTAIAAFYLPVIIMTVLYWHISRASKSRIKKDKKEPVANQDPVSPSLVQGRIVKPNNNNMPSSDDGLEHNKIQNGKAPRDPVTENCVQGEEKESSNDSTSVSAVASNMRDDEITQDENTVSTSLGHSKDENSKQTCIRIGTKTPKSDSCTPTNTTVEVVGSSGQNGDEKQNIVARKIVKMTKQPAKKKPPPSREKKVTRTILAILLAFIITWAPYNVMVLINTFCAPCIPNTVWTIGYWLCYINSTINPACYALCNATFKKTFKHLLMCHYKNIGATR
Kind of assay: Inhibition of [3H]-NMS binding to human muscarinic acetylcholine receptor M2 in transfected CHO cells. In outline:
(§1)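 Membranes from CHO-K1 cells expressing one human muscarinic subtype, harvested at 70-90% confluency. Incubated in 10 mM Na+/K+ PO4 pH 7.4 with 0.1 nM [3H]NMS and test compound for 120 min at 25 °C; atropine defined nonspecific binding. Filtration and scintillation counting. IC50 by logit fit, Ki by Cheng–Prusoff with KD (nM) M1 1.28, M2 0.85, M3 0.94, M4 3.10, M5 0.79. At least three tests, geometric mean.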

Assay [2] addresses T2, Muscarinic acetylcholine receptor M1 (Homo sapiens, UniProt P11229).
T2 sequence (P11229 whole entry): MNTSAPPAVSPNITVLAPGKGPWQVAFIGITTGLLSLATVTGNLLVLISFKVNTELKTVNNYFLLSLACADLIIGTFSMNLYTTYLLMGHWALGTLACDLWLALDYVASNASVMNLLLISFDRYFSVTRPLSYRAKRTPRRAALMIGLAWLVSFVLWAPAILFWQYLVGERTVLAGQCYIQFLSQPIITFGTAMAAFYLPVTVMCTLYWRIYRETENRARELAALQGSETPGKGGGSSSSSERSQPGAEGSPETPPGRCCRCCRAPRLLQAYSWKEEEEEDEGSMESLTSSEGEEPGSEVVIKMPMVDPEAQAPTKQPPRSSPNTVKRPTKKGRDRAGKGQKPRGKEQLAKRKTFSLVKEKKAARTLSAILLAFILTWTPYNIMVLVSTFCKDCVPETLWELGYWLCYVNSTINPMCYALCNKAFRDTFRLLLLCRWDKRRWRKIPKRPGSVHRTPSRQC
Kind of assay: Inhibition of [3H]NMS binding to human muscarinic acetylcholine receptor M1 in transfected CHO cells. In outline: as §1

The target of assay [3] is T3, Muscarinic acetylcholine receptor M4 (Homo sapiens, UniProt P08173).
T3 sequence (P08173 whole entry): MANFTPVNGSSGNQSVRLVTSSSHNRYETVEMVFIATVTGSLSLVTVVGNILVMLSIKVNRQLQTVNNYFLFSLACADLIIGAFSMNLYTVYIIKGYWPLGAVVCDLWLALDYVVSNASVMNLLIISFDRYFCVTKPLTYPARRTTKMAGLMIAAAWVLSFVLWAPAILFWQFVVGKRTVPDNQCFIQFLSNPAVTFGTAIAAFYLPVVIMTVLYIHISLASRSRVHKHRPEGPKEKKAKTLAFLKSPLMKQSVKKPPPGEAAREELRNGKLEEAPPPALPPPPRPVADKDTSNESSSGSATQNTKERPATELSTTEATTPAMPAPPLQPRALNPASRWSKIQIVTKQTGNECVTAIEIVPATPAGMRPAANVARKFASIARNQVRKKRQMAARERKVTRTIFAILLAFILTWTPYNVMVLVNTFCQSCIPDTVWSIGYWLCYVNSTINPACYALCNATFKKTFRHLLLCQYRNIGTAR
The assay can be described thus: Inhibition of [3H]NMS binding to human muscarinic acetylcholine receptor M4 in transfected CHO cells. Put shortly:
as §1

Assay [4] addresses T4, Muscarinic acetylcholine receptor M5 (Homo sapiens, UniProt P08912).
T4 sequence (P08912 whole entry): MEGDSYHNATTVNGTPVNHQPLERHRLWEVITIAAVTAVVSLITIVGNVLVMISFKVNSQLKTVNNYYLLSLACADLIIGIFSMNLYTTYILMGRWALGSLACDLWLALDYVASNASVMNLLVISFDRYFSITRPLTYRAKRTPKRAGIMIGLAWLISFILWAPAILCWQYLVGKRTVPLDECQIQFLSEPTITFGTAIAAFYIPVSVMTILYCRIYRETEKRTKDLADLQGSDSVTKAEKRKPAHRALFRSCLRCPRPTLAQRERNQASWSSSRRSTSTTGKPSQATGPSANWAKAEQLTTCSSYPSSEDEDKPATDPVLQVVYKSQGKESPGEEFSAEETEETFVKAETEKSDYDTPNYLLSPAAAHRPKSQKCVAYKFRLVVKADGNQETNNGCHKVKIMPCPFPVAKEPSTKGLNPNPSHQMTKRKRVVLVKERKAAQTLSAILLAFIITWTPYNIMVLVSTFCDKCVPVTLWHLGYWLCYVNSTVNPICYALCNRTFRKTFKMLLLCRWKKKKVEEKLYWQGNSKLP
Kind of assay: Inhibition of [3H]NMS binding to human muscarinic acetylcholine receptor M5 in transfected CHO cells. In outline: as §1

For assay [5], the target named is Muscarinic acetylcholine receptor M3 (Homo sapiens, UniProt P20309). Kind of assay: Inhibition of [3H]NMS binding to human muscarinic acetylcholine receptor M3 in transfected CHO cells. In outline:
as §1

Chain of Muscarinic acetylcholine receptor M3 (P20309 whole entry): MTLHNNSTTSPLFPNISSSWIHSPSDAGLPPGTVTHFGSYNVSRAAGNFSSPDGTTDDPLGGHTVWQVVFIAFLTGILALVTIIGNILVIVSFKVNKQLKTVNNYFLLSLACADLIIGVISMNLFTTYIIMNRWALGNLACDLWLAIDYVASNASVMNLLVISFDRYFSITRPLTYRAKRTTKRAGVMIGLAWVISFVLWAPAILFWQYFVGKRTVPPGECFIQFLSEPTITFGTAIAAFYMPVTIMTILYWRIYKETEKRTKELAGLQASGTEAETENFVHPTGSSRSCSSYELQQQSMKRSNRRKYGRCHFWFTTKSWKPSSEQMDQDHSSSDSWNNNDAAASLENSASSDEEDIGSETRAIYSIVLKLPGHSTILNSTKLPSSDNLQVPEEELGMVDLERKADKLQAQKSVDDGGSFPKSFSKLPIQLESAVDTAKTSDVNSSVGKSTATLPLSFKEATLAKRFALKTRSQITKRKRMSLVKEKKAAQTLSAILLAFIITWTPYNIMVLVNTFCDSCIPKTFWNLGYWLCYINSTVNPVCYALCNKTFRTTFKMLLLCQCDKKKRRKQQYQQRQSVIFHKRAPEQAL

Take `CCOC(=O)c1c(CC)n(Cc2ccccc2)c2ccc3c(c12)CN1CCc2cc(OC)ccc2C1O3` (stereo not given): the inhibitory constant (Ki) is 372 nM in assay [1]; 363 nM in assay [2]; 97.7 nM in assay [3]; 479 nM in assay [4]; 50.1 nM in assay [5].
For `CCOC(=O)c1c(CC)n(C)c2ccc3c(c12)CN1CCc2cc(OC)ccc2C1O3` (stereo not given), in that order: 708 nM, 1510 nM, 3.02 nM, 3090 nM and 219 nM.
For `C=CCOC(=O)c1c(C)n(Cc2ccc(OC)cc2)c2ccc3c(c12)CN1CCc2cc(OC)ccc2C1O3` (stereo not given), in that order: 240 nM, 200 nM, 72.4 nM, 501 nM and 676 nM.
As to `CCOC(=O)c1c(CC)[nH]c2ccc3c(c12)CN1CCc2cc(OC)ccc2C1O3` (stereo not given), the Ki in assay [1] is 1350 nM; in assay [2], 2190 nM; in assay [3], 3.98 nM; in assay [4], 3090 nM; in assay [5], 91.2 nM.
The like results for `CCCCCCc1[nH]c2ccc3c(c2c1C(=O)OCC)CN1CCc2cc(OC)ccc2C1O3` (stereo not given) were, in that order, 4570 nM, 3090 nM, 14.1 nM, more than 28200 nM and 282 nM.
The like results for `C=CCOC(=O)c1c(C)[nH]c2ccc3c(c12)CN1CCc2cc(OC)ccc2C1O3` (stereo not given) were, in that order, 1070 nM, 1320 nM, 15.1 nM, 2240 nM and 407 nM.
The like results for `CCCCCc1[nH]c2ccc3c(c2c1C(=O)OCC)CN1CCc2cc(OC)ccc2C1O3` (stereo not given) were, in that order, 7240 nM, 20400 nM, 11 nM, 5370 nM and 457 nM.
Consider `CCCCc1[nH]c2ccc3c(c2c1C(=O)OCC)CN1CCc2cc(OC)ccc2C1O3` (stereo not given), for which the Ki in assay [1] is 339 nM; in assay [2] it was 13200 nM; in assay [3] it was 1 nM; in assay [4] it was 11200 nM; in assay [5], 151 nM.
For the compound `CCOC(=O)c1c(C)[nH]c2ccc3c(c12)CN1CCc2cc(O)ccc2C1O3` (stereo not given), the Ki is more than 26900 nM in assay [1]; more than 21900 nM in assay [2]; more than 12300 nM in assay [3]; more than 28200 nM in assay [4]; 25700 nM in assay [5].
Turning to `COc1ccc2c(c1)CCN1Cc3c(ccc4[nH]c(C)c(Cc5ccccc5)c34)OC21` (stereo not given), the Ki in assay [1] is 5370 nM; in assay [2] it was 2510 nM; in assay [3], 1350 nM; in assay [4], 1120 nM; in assay [5], 2040 nM.
Take `CCOC(=O)c1c(C)n(CC)c2ccc3c(c12)CN1CCc2cc(OC)ccc2C1O3` (stereo not given): the Ki in assay [1] was 219 nM; in assay [2] it was 1320 nM; in assay [3], 110 nM; in assay [4] it was 2510 nM; in assay [5], 263 nM.
For `CCCCc1[nH]c2ccc3c(c2c1C(=O)OCC)CN1CCc2cc(SC)ccc2C1O3` (stereo not given), in that order: 2190 nM, 871 nM, 3.02 nM, 1480 nM and 339 nM.
For `CCCc1c(C(=O)OCC)c2c3c(ccc2n1C)OC1c2ccc(OC)cc2CCN1C3` (stereo not given), in that order: 513 nM, 1320 nM, 2 nM, 3390 nM and 70.8 nM.
The like results for `COC(=O)c1c(C)n(C)c2ccc3c(c12)CN1CCc2cc(OC)ccc2C1O3` (stereo not given) were, in that order, 417 nM, 1170 nM, 191 nM, 3630 nM and 398 nM.
In the case of `CCOC(=O)c1c(C)[nH]c2ccc3c(c12)CN1CCc2cccc(Cl)c2C1O3` (stereo not given), the Ki in assay [1] was 2450 nM; in assay [2], more than 4370 nM; in assay [3], 1950 nM; in assay [4] it was 4790 nM; in assay [5], 5130 nM.
For `CCCc1[nH]c2ccc3c(c2c1C(=O)OCC)CN1CCc2cc(OC)ccc2C1O3` (stereo not given), in that order: 1070 nM, 2040 nM, 2 nM, 2240 nM and 70.8 nM.
For `CCOC(=O)c1c(C)[nH]c2ccc3c(c12)CN1CCc2cc(SC)ccc2C1O3` (stereo not given), in that order: 2190 nM, 1780 nM, 7.08 nM, 1950 nM and 229 nM.
The like results for `CCCc1c(C(=O)OCC)c2c3c(ccc2n1C)OC1c2ccc(SC)cc2CCN1C3` (stereo not given) were, in that order, 3800 nM, 3310 nM, 2 nM, 1700 nM and 229 nM.
With `CCOC(=O)c1c(C)n(C)c2ccc3c(c12)CN1CCc2cc(OC)ccc2C1O3` (stereo not given), the Ki in assay [1] was 513 nM; in assay [2] it was 2000 nM; in assay [3] it was 15.1 nM; in assay [4], 3720 nM; in assay [5] it was 912 nM.
The like results for `CCOC(=O)c1c(C)[nH]c2ccc3c(c12)CN1CCc2cc(OC)ccc2C1O3` (stereo not given) were, in that order, 537 nM, 1320 nM, 7.08 nM, 3390 nM and 257 nM.
With `COc1ccc2c(c1)CCN1Cc3c(ccc4[nH]c(C)c(C(=O)OCc5ccccc5)c34)OC21` (stereo not given), the Ki in assay [1] was 1350 nM; in assay [2], 1170 nM; in assay [3] it was 72.4 nM; in assay [4], 1120 nM; in assay [5], 1380 nM.
The like results for `COc1ccc2c(c1)CCN1Cc3c(ccc4[nH]c(C)c(-c5nc(C)no5)c34)OC21` (stereo not given) were, in that order, 2190 nM, 7590 nM, 61.7 nM, 6170 nM and 3090 nM.
For `CCN(C)C(=O)c1c(C)[nH]c2ccc3c(c12)CN1CCc2cc(OC)ccc2C1O3` (stereo not given), in that order: 4070 nM, 21900 nM, 9770 nM, 19500 nM and 15500 nM.
The like results for `CCCCOC(=O)c1c(C)[nH]c2ccc3c(c12)CN1CCc2cc(OC)ccc2C1O3` (stereo not given) were, in that order, 2340 nM, 1320 nM, 67.6 nM, 2510 nM and 1020 nM.

What is called Ki is the equilibrium dissociation constant of an inhibitor or competing ligand from its target. A lower Ki goes with higher affinity.
